Apaf-1 act: activates human Apaf-1 apoptosome | AID 489031 | 0.31% of 330,000 active | O14727 | Apaf-1 apoptosome caspase-3 activation, DEVD-Rh110 fluorescence; active compounds read low | activity change, negative = activation, % at 20 µM;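 active means activity change at or below -40% at 20 µM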
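Schedule: 30 min preincubation, 50 min reaction, room temperature / System: biochemical Apaf-1 apoptosome reconstitution / Medium: 20 mM HEPES pH 7.5 with CHAPS, BSA / Evaluation: Caspase-3 cleavage activity downstream of Apaf-1 activation / Detection: Caspase-3-released Rh110 fluorescence, 540 nm emission, 480 nm excitation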
Rh110 interf act: Rh110 signal interference in Apaf-1 activator counter-screen. AID 504616. shares compounds with Apaf-1 act. fluorescence interference (activity change), % at 20 µM, hits read low. Rh110 fluorescence interference, quenched caspase reaction, Ex480/Em540. 980 tested, under 10 active;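 active means mean activity change at or below -40% when tested at 20 µM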
Apaf-1 act conf2: confirmation of human Apaf-1 activators; shares compounds with Apaf-1 act; reconstituted apoptosome caspase-3 activity, DEVD-Rh110 fluorescence; active compounds read low; activity change, negative = activation, % at 20 µM; 5% of 980 active; AID 504617;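 active means mean activity change at or below -40%, meaning activation of 40% or more, at 20 µM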
Apaf1 act interf: Apaf-1 activator counter-screen fluorescence artifact. shares compounds with Apaf-1 act. fluorescence interference counterscreen, Apaf-1 activator assay. EC50, µM. 55 tested, under 10 active. AID 588592; call rule not given here
Active calls of the source: *; x = no result given. Not all results are given here.

SMILES	Apaf-1 act	Rh110 interf act	Apaf-1 act conf2	others
CC(C(=O)NC(=O)NC1CCCCC1)N(C)CC(=O)Nc1ccc(F)c(F)c1F (stereo not given)	46	x	x
Cc1cccc(-c2cc3c(nn2)-c2ccccc2C3=O)c1	91	x	x
CC1(C)N([O-])c2cc([N+](=O)[O-])ccc2[N+]1=O	66	x	x
Cc1ccc(/C=N/NC(=O)CNC(=O)c2ccc(S(=O)(=O)N3CCCC3)cc2)o1	-522*	11	8
O=C1CCN(Cc2ccccc2)C=C1c1ccc(Cl)cc1	47	x	x
CNC[C@H](CC1CCCCC1)NC[C@H](Cc1ccccc1)NCCC12CC3CC(CC(C3)C1)C2	74	x	x
Nc1ccc(O)c2ccccc12	68	x	x
CCn1c(SCC(=O)c2ccc(F)cc2)nnc1-c1ccoc1C	-223*	-3	9
O=C1N/C(=C\c2ccc(O)cc2)C(=O)c2ccccc21	97	x	x
CCCN1C(=O)/C(=C/c2cc(C)n(C)c2C)SC1=Nc1ccc(OC)cc1	41	x	x
CC(Oc1ccc2ccccc2c1)C(=O)NNC(=O)Nc1ccccc1F (stereo not given)	-132*	-5	11
CCOc1cc(C)c(S(=O)(=O)Nc2ccc(Cl)cn2)cc1C	-40*	5	14
C=C(C)C(=O)Nc1cccc(C2=NOC3(C2)C[C@@H](C(N)=O)N(C(=O)C2(C)CC2)C3)c1 (stereo not given in full)	-295*	x	x
Clc1ccccc1OCc1nn2c(-c3ccncc3)nnc2s1	41	x	x
CCC(=O)OCCNc1cc(Sc2nc3ccccc3s2)c2nonc2c1[N+](=O)[O-]	46	x	x
CC(C)[C@H](NC(=O)N1CCC(Cc2ccccc2)CC1)C(=O)O	42	x	x
O=C1NC(=S)N/C1=C/c1cc2c(cc1[N+](=O)[O-])OCO2	88	x	x
COC(=O)CCC(=O)OC1(C)C(=O)C=C2C=C(C3CC3)N(C3CC3)C=C2C1=O (stereo not given)	54	x	x
CS(=O)(=O)Nc1ccc(C(=O)Nc2ccc3c(c2)OCO3)cc1	-58*	-4	1
O=[N+]([O-])c1ccc(O)c(C=Nc2cccc3ncccc23)c1	91	x	x
O=C1C(Cl)=C(NC(=O)c2ccccc2)C(=O)C(Cl)=C1NC(=O)c1ccccc1	56	x	x
COc1cc(/C=N/NC(=O)c2ccncc2)ccc1O	9	x	x
COc1cc(NCCCCCCCN)c2ncccc2c1	95	x	x
COc1ccc2cc1Oc1ccc(cc1)C[C@H]1c3c(cc(OC)c4c3Oc3c(ccc5c3[C@H](C2)N(C)CC5)O4)CCN1C	59	x	x
O=C(CNc1cccc2ccccc12)N/N=C/c1ccccn1	48	x	x
SMILES	Apaf-1 act	Rh110 interf act	Apaf-1 act conf2	others
CCOc1cc(/C=C/C(=O)Nc2ccc(C(=O)NCCN(CC)CC)cc2)ccc1OCC(C)C	47	x	x	Apaf1 act interf=>100
CC(=O)c1ccc(N2CCN(S(=O)(=O)c3ccc4c5c3CC(=O)N5CC(C)S4)CC2)cc1 (stereo not given)	56	x	x
CS(=O)(=O)NN1C(=O)c2ccccc2NC1c1ccccc1O (stereo not given)	-64*	0	0
Nc1cccnc1Sc1cccc(Cl)c1	76	x	x
COc1cccc2sc3cc(C#CC4(O)CCCCC4)ccc3c(=O)c12	40	x	x
CC1(C)S/C(=N/N=C/c2ccco2)NC1=O	-61*	14	17
C#CCOCCOCCOCCNc1nc(N2CCN(C(=O)[C@H](CCCCN)n3cc(CCCC)nn3)CC2)nc(N2CCN(C(=O)[C@H](CCCCN)n3cc(CCCC)nn3)CC2)n1	50	x	x
O=C(N/N=C/c1ccccc1O)C1(O)c2ccccc2-c2ccccc21	-59*	6	13
CC(C)=NOc1nc(N(C)C)nc(N(C)C)n1	-76*	3	1
CCCOc1cc(NCc2ccccc2)c2ncn(C(C)C)c2c1	44	x	x
CNS(=O)(=O)/C=C/c1ccccc1	-407*	-8	11
COc1ccc(CCN2C(=O)C3C4CC(C5C(C(=O)NN)=NOC45)C3C2=O)cc1OC (stereo not given)	-312*	12	13
COc1ccc(CN=Cc2[nH]c3ccc(Br)c(Cl)c3c2O)cc1	45	x	x
Oc1c(Br)cc(Br)cc1CNc1cccc2cccnc12	92	x	x
Nc1ccc(C(=O)O)c(O)c1	-8	x	x
Cc1cccc(C)c1N1CCN(c2n[nH]c(N)n2)CC1	-60*	3	19
CCCCC(CC)CN=C(N)NC(N)=NCCCCCCN=C(N)NC(N)=NCC(CC)CCCC (stereo not given)	94	x	x
CCn1c2ccccc2c2nnc(SCC(=O)c3c(N)n(C)c(=O)n(C)c3=O)nc21	54	x	x
CCN(CC)c1ccc(NC(=O)c2cnn(CC)c2)cc1	-55*	7	11
O=c1[nH]c(Nc2ccccc2)cc2cc(Br)ccc12	98	x	x
CCCCCCCCCCOC(=O)Cn1c(COc2cccc(C)c2)[n+](C)c2ccccc21	79	x	x
O=C(O)c1ccccc1-c1ccc(/C=c2\sc3nc4cc(Br)cnc4n3c2=O)o1	72	x	x
COc1ccnc(Oc2ccc(F)cc2)c1C#N	-47*	4	-1
CCN1CCc2c(sc(NC(=O)c3cc4ccccc4cc3OC)c2C(N)=O)C1	65	x	x
O=C1C(NS(=O)(=O)c2cccs2)=C(N2CCN(c3cccc(Cl)c3)CC2)C(=O)c2ccccc21	58	x	x
SMILES	Apaf-1 act	Rh110 interf act	Apaf-1 act conf2	others
CC(=O)C(C(C)=O)C1(O)C(=O)c2ccccc2C1=O	86	x	x
Cc1ccc(-n2nnnc2SCC(=O)N2CCNC2=O)cc1C	-448*	9	9
COC(=O)c1ccc(COC(=O)CCS(=O)(=O)c2ccc(C)cc2)cc1	-53*	7	14
COc1ccc(NS(=O)(=O)c2ccc(C)c(NC(=O)CN3C(=O)NC4(CCCC4)C3=O)c2)cc1	82	x	x
NC(=S)NNc1cccc2cccnc12	76	x	x
CCOC(=O)N1CCN(C(=O)C2CCN(S(=O)(=O)c3ccc(OCC)cc3)CC2)CC1	-164*	-3	18
Clc1ccccc1-c1nn2c(-c3ccncc3)nnc2s1	47	x	x
CN(C)c1cccc2c1c(NS(=O)(=O)c1cn(C)cn1)nn2C	62	x	x
CN(C)c1ccc(N/C=C/C(=O)C(C)(C)C)cc1	53	x	x
COc1ccccc1NC(=O)Nc1ccccc1C(N)=O	-630*	5	7
C=C(C)C(=O)Nc1cccc(C2=NOC3(C2)C[C@@H](C(N)=O)N(C(=O)c2ccc(Cl)cc2)C3)c1 (stereo not given in full)	-204*	12	-127*	Apaf1 act interf=>100
O=C(Nc1cccc([N+](=O)[O-])c1)Nc1ccc2c(c1)OCCO2	-288*	5	3
